Experimental data pooled from the literature.
Compare with care: the assays were run in different laboratories.
Target: Protein kinase C zeta type (PRKCZ, Homo sapiens, UniProt Q05513)
Sequence (Q05513 1-592, as in one of the studies): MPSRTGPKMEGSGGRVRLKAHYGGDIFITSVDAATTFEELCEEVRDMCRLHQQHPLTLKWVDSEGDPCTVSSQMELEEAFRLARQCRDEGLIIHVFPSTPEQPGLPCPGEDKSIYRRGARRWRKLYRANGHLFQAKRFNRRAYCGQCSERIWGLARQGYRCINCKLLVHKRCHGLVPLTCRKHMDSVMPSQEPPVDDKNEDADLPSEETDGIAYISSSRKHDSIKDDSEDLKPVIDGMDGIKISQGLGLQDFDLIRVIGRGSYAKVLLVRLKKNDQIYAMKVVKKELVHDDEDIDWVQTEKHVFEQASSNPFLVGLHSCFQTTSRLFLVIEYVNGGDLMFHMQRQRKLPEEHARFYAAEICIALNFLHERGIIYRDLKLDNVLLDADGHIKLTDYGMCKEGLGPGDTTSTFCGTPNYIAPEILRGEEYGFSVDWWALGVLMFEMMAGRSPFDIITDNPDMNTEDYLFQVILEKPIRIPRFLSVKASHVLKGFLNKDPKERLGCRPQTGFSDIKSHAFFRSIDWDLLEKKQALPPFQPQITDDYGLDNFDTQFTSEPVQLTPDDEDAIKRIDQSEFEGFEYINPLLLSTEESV

SMILES	effect on	mode	technique	tested at	endpoint	value
CC(C)(C)c1nc(-c2cccc(NS(=O)(=O)c3c(F)cccc3F)c2F)c(-c2ccnc(N)n2)s1	enzyme activity	inhibitor	radiometric	1 µM	remaining activity	109%
CNC(=O)c1cc(Oc2ccc(NC(=O)Nc3ccc(Cl)c(C(F)(F)F)c3)cc2)ccn1	enzyme activity	inhibitor	–	10 µM	inhibition	-5%
Cn1c2c(c3ccc(Cl)c(Cl)c31)C(C#N)C1(CCOCC1)NC2=O (centres unmarked)	thermal stability	–	DSF	10 µM	ΔTm	-0.2 °C
Cc1sc(C(=O)NC2COC2)cc1-n1cc(NC(=O)Nc2c(F)cccc2Cl)cn1	enzyme activity	inhibitor	–	10 µM	remaining activity	104%
COc1cc(-c2cc(-c3ccc(N4CCNCC4)cc3)cnc2C)cc(OC)c1OC	enzyme activity	inhibitor	–	0.1 µM	inhibition	5%
CCN1CCC2(CC1)NC(=O)c1c(c3ccc(Cl)c(Cl)c3n1C)C2C#N (racemic)	thermal stability	–	DSF	10 µM	ΔTm	0.1 °C
COc1cc2ncnc(Nc3ccc(Oc4ccccc4)c(C)c3C)c2cc1OC	enzyme activity	inhibitor	–	1 µM	inhibition	14%
O=C1NC(=O)c2cc(Nc3ccc(F)cc3)c(Nc3ccc(F)cc3)cc21	cell-free assay	–	–	0.5 µM	remaining signal	100%
Cn1c2c(Cl)c(Cl)ccc2c2cc(N)[nH]c(=O)c21	thermal stability	–	DSF	10 µM	ΔTm	0.1 °C
COc1cccc2c(NCc3ccccc3)nc(-n3c(N)nc4ccccc43)nc12	target engagement in cells	inhibitor	chemoproteomics	20 mM	inhibition	19.7%
CCCS(=O)(=O)Nc1ccc(F)c(C(=O)c2c[nH]c3ncc(-c4ccc(Cl)cc4)cc23)c1F	enzyme activity	inhibitor	–	1 µM	inhibition	< 20%
COc1cc(Nc2cnc(C#N)c(O[C@H](C)CN(C)C)n2)ncc1-c1cnn(C)c1	enzyme activity	inhibitor	radiometric	1 µM	remaining activity	121%
Nc1nc(Nc2ccccc2)sc1C(=O)c1c(F)cccc1F	enzyme activity	inhibitor	–	10 µM	remaining activity	83%
Cc1cc(NC(=O)c2cccc3cc(-c4cccc5[nH]nc(N)c45)ccc23)ccc1F	enzyme activity	inhibitor	–	0.1 µM	activity vs control	99%
Oc1cccc(-c2nc(N3CCOCC3)c3oc4ncccc4c3n2)c1	enzyme activity	inhibitor	–	10 µM	remaining activity	98%
C[C@@H](N)[C@H]1CC[C@H](C(=O)Nc2ccncc2)CC1	enzyme activity	inhibitor	TR-FRET	10 µM	inhibition	7.4%
CC(C)c1ccc(NC(=O)c2cccs2)c(-c2nc3ccccc3[nH]c2=O)c1	enzyme activity	inhibitor	–	1 µM	activity vs control	97%
